Source: ChEMBL document CHEMBL1155130, “Selective angiotensin II AT2 receptor agonists: Benzamide structure-activity relationships” (Bioorg Med Chem, 2008)
Active and inactive are the calls of the source. The calls are words filed in the database; no cut-off is given here.

Assays:
[1] = biological target: T1, Type-1 angiotensin II receptor A (Rattus norvegicus, UniProt P25095); test: Displacement of [125]Ang2 from AT1 receptor in rat liver membrane; assay type: cell membranes
T1 sequence (P25095 whole entry): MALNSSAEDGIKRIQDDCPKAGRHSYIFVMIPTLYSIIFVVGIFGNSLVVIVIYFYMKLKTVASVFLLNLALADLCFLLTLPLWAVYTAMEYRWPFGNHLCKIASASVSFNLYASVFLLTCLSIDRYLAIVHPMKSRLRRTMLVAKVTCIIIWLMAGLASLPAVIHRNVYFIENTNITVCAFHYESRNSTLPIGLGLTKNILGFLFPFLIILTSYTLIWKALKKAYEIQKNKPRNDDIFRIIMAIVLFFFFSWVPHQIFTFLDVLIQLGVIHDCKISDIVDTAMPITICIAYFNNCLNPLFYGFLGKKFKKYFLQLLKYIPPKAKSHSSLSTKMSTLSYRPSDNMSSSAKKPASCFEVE
Outline: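 Rat liver membranes (5 mg original tissue per tube) incubated with [125I]Ang II (80,000–85,000 cpm, 0.03 nM) and varying test concentrations in 50 mM Tris–HCl pH 7.4, 100 mM NaCl, 10 mM MgCl2, 1 mM EDTA, 0.025% bacitracin, 0.2% BSA; 25 °C, 2 h. GF/B filtration, gamma counting; one-site fit; triplicate.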

[2] = biological target: AT2 receptor (Sus scrofa, UniProt A0A4X1W622); test: Displacement of [125]Ang2 from AT2 receptor in pig uterus membrane; assay type: cell membranes
[3] = system: NG108-15; test: Effect on cellular morphology of mouse rat hybrid NG108-15 cells assessed as induction of neurite outgrowth; assay type: functional, cell-based
Outline: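 NG108-15 cells (passage 18–28) grown in DMEM/10% FBS/HAT/gentamycin, 37 °C, 7% CO2. Plated at 3.6 × 10^4 cells per 35 mm dish, dosed daily for 3 days starting 24 h after plating, ± AT2 antagonist PD 123,319 added 30 min before. Phase-contrast micrographs on day 4. Cells with a neurite longer than one cell body counted as % of total (≥290 cells). Three independent experiments, duplicates, mean ± SEM.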

| Ki [1] [µM] | Ki [2] [µM] | Compound | Activity [3] |
| --- | --- | --- | --- |
| > 10 | 0.0064 | CCCCOC(=O)NS(=O)(=O)c1sc(CC(C)C)cc1-c1ccc(C(=O)NC2CCCCC2)cc1 |  |
| > 10 | 0.0064 | CCCCOC(=O)NS(=O)(=O)c1sc(CC(C)C)cc1-c1ccc(C(=O)N2CCCC2)cc1 |  |
| > 10 | 0.0026 | CCCCOC(=O)NS(=O)(=O)c1sc(CC(C)C)cc1-c1ccc(C(=O)NC(C)C)cc1 |  |
| > 10 | 0.348 | CCCCOC(=O)NS(=O)(=O)c1sc(CC(C)C)cc1-c1ccc(C(=O)N2CCOCC2)cc1 |  |
| > 10 | 0.0032 | CCCCOC(=O)NS(=O)(=O)c1sc(CC(C)C)cc1-c1ccc(C(=O)N2CCCCC2)cc1 |  |
| > 10 | 0.0315 | CCCCOC(=O)NS(=O)(=O)c1sc(CC(C)C)cc1-c1ccc(C(=O)N(C)Cc2ccccc2)cc1 |  |
| > 10 | 0.402 | CCCCOC(=O)NS(=O)(=O)c1ccccc1-c1ccc(C(=O)N(CC)CC)cc1 |  |
| > 10 |  | CCCCOC(=O)NS(=O)(=O)c1sc(CC(C)C)cc1-c1ccc(Cn2ccnc2)cc1 [BULOXIBUTID] |  |
| > 10 | 0.0088 | CCCCOC(=O)NS(=O)(=O)c1sc(CC(C)C)cc1-c1ccc(CN(C)C(C)=O)cc1 |  |
| > 10 | 0.052 | CCCCOC(=O)NS(=O)(=O)c1ccc(-c2ccccc2)cc1-c1ccc(C(=O)N(CC)CC)cc1 | Active |
| 0.0011 | 0.002 | CCCCOC(=O)NS(=O)(=O)c1sc(CC(C)C)cc1-c1ccc(Cn2c(CC)nc3c(C)cc(C)nc32)cc1 |  |
| > 10 | 0.0917 | CCCCOC(=O)NS(=O)(=O)c1ccc(Oc2ccccc2)cc1-c1ccc(C(=O)N(CC)CC)cc1 |  |
| > 10 | 0.3 | CCCCOC(=O)NS(=O)(=O)c1cc(Cc2ccccc2)ccc1-c1ccc(C(=O)N(CC)CC)cc1 |  |
| > 10 | 0.0109 | CCCCOC(=O)NS(=O)(=O)c1sc(CC(C)C)cc1-c1ccc(C(=O)Nc2nccs2)cc1 |  |
| > 10 | 0.144 | CCCCOC(=O)NS(=O)(=O)c1ccc(CC(C)C)cc1-c1ccc(C(=O)N(CC)CC)cc1 |  |
| > 10 | 0.0105 | CCCCOC(=O)NS(=O)(=O)c1sc(CC(C)C)cc1-c1ccc(C(=O)NC2CC2)cc1 |  |
| > 10 | 0.163 | CCCCOC(=O)NS(=O)(=O)c1ccc(Cc2ccccc2)cc1-c1ccc(C(=O)N(CC)CC)cc1 |  |
| > 10 | 0.001 | CCCCOC(=O)NS(=O)(=O)c1sc(CC(C)C)cc1-c1ccc(C(=O)NCc2ccccc2)cc1 | Active |
| > 10 | 0.122 | CCCCOC(=O)NS(=O)(=O)c1cc(CC(C)C)ccc1-c1ccc(C(=O)N(CC)CC)cc1 |  |
| > 10 |  | CCCCOC(=O)NS(=O)(=O)c1ccc(CC(C)C)cc1-c1ccc(Cn2ccnc2)cc1 |  |
| > 10 | 0.007 | CCCCOC(=O)NS(=O)(=O)c1sc(CC(C)C)cc1-c1ccc(CC(=O)N(C)C)cc1 |  |
| > 10 | 0.106 | CCCCOC(=O)NS(=O)(=O)c1sc(CC(C)C)cc1-c1ccc(C(N)=O)cc1 |  |
| 0.0021 | 0.0007 | CCCCOC(=O)NS(=O)(=O)c1ccc(CC(C)C)cc1-c1ccc(Cn2c(CC)nc3c(C)cc(C)nc32)cc1 |  |
| > 10 | 0.0369 | CCCCOC(=O)NS(=O)(=O)c1sc(CC(C)C)cc1-c1ccc(C(=O)N(C)C)cc1 |  |
| > 10 | 0.003 | CCCCOC(=O)NS(=O)(=O)c1sc(CC(C)C)cc1-c1ccc(C(=O)N(CC)CC)cc1 | Active |
